Assay results as given in ChEMBL document CHEMBL2057071, “Hit-to-lead investigation of a series of novel combined dopamine D2 and muscarinic M1 receptor ligands with putative antipsychotic and pro-cognitive potential” (Bioorg Med Chem Lett, 2012).

Experiments:
[1] = biological target: T1, D(2) dopamine receptor (Homo sapiens, UniProt P14416); assay: Displacement of [3H]raclopride from human D2L receptor expressed in CHO cells after 60 mins by scintillation proximity assay; assay type: cell-based
[2] = biological target: T2, Muscarinic acetylcholine receptor M1 (Homo sapiens, UniProt P11229); assay: Agonist activity at human M1 receptor expressed in CHO-K1 cells assessed as calcium mobilization for 6 mins by Calcium4-based staining; assay type: functional, cell-based
T2 sequence (P11229 whole entry): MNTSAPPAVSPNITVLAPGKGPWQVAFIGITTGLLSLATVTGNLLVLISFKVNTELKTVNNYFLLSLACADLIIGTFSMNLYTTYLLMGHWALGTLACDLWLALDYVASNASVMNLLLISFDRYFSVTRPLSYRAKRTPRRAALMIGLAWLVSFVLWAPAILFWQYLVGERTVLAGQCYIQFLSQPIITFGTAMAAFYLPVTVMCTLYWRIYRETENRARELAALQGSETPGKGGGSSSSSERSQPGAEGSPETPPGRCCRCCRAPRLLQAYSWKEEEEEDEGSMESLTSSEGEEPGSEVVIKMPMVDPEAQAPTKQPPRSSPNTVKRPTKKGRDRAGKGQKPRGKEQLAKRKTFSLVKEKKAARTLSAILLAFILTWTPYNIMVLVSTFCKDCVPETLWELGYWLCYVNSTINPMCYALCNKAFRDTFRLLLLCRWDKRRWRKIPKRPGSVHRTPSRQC

[3] = test system: Liver microsomes; assay: Intrinsic clearance in human liver microsomes at 1 uM after 60 mins; assay type: ADME, Microsome; conditions: 1 h
[4] = Lipophilicity, logP of the compound; assay type: physicochemical; conditions: octanol/water
[5] = Dissociation constant, pKa of the compound; assay type: physicochemical
[6] = biological target: Muscarinic acetylcholine receptor M3 (Homo sapiens) (UniProt P20309); assay: Agonist activity at human muscarinic M3 receptor expressed in BHK-21 cells assessed as calcium mobilization atb 10 uM for 6 mins by Calcium4-based staining relative to acetylcholine; assay type: functional, cell-based
[7] = biological target: Voltage-gated inwardly rectifying potassium channel KCNH2 (Homo sapiens, UniProt Q12809); assay: Inhibition of human ERG expressed in CHO cells after 30 mins by Rb+ flux assay
[8] = biological target: T3, Muscarinic acetylcholine receptor M1 (Homo sapiens) (UniProt P11229); assay: Agonist activity at human M1 receptor expressed in CHO-K1 cells assessed as calcium mobilization at 10 uM for 6 mins by Calcium4-based staining; assay type: functional, cell-based
T3 sequence (whole entry): T2 sequence (P11229 whole entry)
Outline: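 Functional agonism read as percent activity at 10 µM test concentration when no EC₅₀ could be established; means of two experiments.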

[9] = biological target: T1, D(2) dopamine receptor; assay: Displacement of [3H]raclopride from human D2L receptor expressed in CHO cells at 10 uM after 60 mins by scintillation proximity assay; assay type: cell-based
[10] = test system: Liver microsomes; assay: Intrinsic clearance in rat liver microsomes at 1 uM after 60 mins; assay type: ADME, Microsome; conditions: 1 h
[11] = biological target: T4, Muscarinic acetylcholine receptor M4 (Homo sapiens) (UniProt P08173); assay: Agonist activity at human muscarinic M4 receptor expressed in BHK-21 cells assessed as calcium mobilization at 10 uM for 6 mins by Calcium4-based staining relative to acetylcholine; assay type: functional, cell-based
T4 sequence (whole entry): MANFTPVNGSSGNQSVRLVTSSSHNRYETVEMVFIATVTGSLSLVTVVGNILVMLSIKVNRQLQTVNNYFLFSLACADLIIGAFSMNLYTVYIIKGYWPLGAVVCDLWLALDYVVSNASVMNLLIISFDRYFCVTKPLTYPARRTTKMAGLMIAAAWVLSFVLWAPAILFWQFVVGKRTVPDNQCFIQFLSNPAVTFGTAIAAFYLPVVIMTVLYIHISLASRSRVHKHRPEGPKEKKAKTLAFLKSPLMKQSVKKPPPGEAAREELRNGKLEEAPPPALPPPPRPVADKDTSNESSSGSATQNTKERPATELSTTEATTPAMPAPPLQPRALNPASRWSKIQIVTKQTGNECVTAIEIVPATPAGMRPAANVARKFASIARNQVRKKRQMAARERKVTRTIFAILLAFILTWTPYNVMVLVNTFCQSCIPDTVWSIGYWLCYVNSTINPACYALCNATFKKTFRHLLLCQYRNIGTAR

[12] = Plasma clearance in […] Sprague-Dawley rat; assay type: ADME, organism-based
[13] = biological target: T5, Muscarinic acetylcholine receptor M5 (Homo sapiens) (UniProt P08912); assay: Agonist activity at human muscarinic M5 receptor expressed in BHK-21 cells assessed as calcium mobilization at 10 uM for 6 mins by Calcium4-based staining relative to acetylcholine; assay type: functional, cell-based
T5 sequence (whole entry): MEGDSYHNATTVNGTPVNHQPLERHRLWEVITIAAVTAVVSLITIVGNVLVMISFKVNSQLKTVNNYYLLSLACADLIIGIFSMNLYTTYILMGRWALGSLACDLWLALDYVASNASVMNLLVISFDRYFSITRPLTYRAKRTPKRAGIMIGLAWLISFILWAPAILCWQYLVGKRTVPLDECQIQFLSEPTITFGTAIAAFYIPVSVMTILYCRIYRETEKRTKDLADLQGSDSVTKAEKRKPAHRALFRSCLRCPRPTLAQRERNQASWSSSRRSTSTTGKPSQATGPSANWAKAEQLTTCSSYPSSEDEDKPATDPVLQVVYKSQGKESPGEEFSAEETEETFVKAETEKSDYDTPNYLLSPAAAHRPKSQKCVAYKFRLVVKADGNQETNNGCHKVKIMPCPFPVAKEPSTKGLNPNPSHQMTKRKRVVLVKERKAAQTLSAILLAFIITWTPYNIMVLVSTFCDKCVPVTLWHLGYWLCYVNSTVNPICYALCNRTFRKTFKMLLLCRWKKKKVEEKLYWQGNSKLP

[14] = biological target: Muscarinic acetylcholine receptor M1 (Homo sapiens, UniProt P11229, Y381A); assay: Agonist activity at human muscarinic M1 receptor Y381A mutant expressed in BHK-21 cells assessed as calcium mobilization for 6 mins by Calcium4-based staining; assay type: functional, cell-based
[15] = test system: Hepatocyte; assay: Intrinsic clearance in Sprague-Dawley rat hepatocytes at 1 uM after 60 mins; assay type: ADME, cell-based; conditions: 1 h
[16] = biological target: T6, Muscarinic acetylcholine receptor M2 (Homo sapiens) (UniProt P08172); assay: Agonist activity at human muscarinic M2 receptor expressed in CHO-K1 cells assessed as calcium mobilization at 10 uM for 6 mins by Calcium4-based staining relative to acetylcholine; assay type: functional, cell-based
T6 sequence (whole entry): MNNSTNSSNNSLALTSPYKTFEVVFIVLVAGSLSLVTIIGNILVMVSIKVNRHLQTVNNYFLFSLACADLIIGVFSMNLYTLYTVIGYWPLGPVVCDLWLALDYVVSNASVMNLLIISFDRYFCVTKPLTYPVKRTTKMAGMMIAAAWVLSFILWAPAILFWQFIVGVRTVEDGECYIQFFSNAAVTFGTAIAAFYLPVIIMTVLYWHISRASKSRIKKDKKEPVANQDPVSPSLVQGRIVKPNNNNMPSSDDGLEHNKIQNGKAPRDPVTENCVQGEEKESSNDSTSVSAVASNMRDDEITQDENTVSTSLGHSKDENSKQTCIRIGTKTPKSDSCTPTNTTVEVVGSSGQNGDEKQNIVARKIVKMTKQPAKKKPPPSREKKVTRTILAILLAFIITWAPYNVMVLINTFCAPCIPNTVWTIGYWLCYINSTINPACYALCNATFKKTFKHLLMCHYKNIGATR

Voltage-gated inwardly rectifying potassium channel KCNH2, sequence (Q12809 whole entry): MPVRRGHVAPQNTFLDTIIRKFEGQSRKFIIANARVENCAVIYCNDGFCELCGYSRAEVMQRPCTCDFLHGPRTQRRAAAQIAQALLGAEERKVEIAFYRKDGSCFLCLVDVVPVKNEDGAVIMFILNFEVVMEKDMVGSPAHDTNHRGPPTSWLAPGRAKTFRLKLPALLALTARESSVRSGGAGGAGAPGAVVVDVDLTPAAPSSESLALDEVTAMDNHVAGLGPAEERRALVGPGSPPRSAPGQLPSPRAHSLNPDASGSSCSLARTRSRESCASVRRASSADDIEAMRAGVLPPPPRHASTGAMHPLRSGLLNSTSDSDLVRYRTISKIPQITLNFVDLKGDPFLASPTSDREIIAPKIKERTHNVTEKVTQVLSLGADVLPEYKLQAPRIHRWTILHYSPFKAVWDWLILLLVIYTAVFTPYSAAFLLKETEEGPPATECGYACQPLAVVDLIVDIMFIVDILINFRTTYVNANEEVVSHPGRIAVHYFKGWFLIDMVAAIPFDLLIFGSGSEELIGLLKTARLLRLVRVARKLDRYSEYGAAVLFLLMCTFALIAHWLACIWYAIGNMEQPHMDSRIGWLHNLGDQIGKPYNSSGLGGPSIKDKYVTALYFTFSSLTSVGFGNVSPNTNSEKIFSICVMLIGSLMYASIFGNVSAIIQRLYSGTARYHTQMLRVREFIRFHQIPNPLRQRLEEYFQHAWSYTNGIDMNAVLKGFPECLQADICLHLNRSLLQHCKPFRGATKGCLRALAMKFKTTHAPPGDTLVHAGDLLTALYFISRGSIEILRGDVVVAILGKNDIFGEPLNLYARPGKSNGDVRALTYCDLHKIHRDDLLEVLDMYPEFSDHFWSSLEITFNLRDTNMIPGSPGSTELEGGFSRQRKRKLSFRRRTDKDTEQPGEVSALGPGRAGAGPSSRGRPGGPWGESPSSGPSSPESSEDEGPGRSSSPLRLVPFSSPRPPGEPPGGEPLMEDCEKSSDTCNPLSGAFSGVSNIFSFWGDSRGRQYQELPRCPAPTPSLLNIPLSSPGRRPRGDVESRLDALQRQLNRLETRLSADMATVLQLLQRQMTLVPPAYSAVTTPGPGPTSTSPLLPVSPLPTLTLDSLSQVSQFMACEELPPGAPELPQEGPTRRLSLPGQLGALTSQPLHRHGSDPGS
T1 sequence (P14416 whole entry): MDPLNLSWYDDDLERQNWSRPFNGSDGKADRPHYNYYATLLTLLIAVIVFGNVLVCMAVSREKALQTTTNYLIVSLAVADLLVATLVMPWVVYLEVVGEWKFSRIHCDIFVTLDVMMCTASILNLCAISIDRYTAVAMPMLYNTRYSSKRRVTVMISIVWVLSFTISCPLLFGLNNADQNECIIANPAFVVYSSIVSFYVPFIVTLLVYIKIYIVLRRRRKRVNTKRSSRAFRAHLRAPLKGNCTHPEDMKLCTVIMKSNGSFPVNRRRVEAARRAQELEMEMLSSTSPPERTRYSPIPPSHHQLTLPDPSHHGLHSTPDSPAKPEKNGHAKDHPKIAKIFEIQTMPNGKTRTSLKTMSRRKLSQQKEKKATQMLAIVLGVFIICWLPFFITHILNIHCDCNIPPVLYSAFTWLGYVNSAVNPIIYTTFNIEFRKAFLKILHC
Muscarinic acetylcholine receptor M3 (Homo sapiens), sequence (P20309 whole entry, looked up): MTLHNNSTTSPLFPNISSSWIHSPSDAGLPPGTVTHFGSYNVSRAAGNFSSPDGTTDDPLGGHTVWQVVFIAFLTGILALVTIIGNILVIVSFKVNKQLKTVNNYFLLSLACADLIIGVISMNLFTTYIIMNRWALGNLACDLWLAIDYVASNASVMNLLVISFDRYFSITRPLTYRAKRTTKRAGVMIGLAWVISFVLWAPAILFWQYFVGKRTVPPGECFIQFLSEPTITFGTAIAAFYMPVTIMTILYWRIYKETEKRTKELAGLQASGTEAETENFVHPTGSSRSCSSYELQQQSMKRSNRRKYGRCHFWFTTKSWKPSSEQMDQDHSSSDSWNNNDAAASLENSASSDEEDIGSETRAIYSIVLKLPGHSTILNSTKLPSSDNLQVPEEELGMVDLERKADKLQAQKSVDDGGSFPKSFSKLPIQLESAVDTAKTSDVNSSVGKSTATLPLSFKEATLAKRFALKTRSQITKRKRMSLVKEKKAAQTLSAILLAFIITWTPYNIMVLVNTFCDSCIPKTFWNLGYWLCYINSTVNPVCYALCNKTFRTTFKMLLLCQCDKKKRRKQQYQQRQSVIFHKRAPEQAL
Muscarinic acetylcholine receptor M1 (Homo sapiens, UniProt P11229, Y381A), sequence (P11229 whole entry Y381A): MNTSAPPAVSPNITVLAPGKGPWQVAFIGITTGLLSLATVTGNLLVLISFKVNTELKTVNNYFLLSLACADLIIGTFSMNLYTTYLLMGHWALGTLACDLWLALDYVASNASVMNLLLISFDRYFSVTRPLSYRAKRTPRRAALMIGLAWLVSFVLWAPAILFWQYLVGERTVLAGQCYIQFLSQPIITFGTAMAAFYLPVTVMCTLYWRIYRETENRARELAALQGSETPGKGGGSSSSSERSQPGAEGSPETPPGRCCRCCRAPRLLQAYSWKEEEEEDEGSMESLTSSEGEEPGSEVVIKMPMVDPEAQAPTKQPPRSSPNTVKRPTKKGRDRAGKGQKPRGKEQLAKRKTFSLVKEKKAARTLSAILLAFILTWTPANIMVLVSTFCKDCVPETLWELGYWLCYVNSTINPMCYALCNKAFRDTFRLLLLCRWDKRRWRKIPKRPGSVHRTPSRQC

O=C1CCc2cccnc2N1CCCN1CCC(n2c(=O)[nH]c3ccccc32)CC1
Ki [1]: 600 nM | EC50 [2]: 20 nM | CLH [3]: 1.3 L/min

O=c1[nH]c2ccccc2n1C1CCN(CCOc2ccccc2)CC1 [OXIPEROMIDE]
Ki [1]: 5.5 nM | EC50 [2]: 400 nM | CLH [3]: 1.4 L/min | logP [4]: 3.4 | pKa [5]: 7.4

CC(=O)OCC[N+](C)(C)C
Emax [6]: 100%

O=C1CCc2c(F)cccc2N1CCCN1CCC(n2c(=O)[nH]c3ccccc32)CC1
Ki [1]: 60 nM | EC50 [2]: 68 nM | CLH [3]: 4.2 L/min

O=C(Cc1ccccc1)NC1CCN(CCCN2C(=O)COc3ccccc32)CC1
Ki [1]: > 5000 nM | CLH [3]: 3.4 L/min | IC50 [7]: 20000 nM | logP [4]: 2.4 | pKa [5]: 7.9

O=C1CCc2cnccc2N1CCCN1CCC(n2c(=O)[nH]c3ccccc32)CC1
Ki [1]: 1100 nM | CLH [3]: 9.4 L/min | Emax [8]: 0%

O=C1CCc2ccccc2N1CCCN1CCC(c2ccc3[nH]ccc3c2)CC1
Ki [1]: 42 nM | EC50 [2]: 160 nM | CLH [3]: 9 L/min | IC50 [7]: 4400 nM | logP [4]: 4.1 | pKa [5]: 9

O=C1COc2ccccc2N1CCCN1CCC(n2c(=O)[nH]c3c(F)cccc32)CC1
Ki [1]: 15 nM | EC50 [2]: 110 nM | CLH [3]: 13 L/min | IC50 [7]: 3400 nM

O=C1CCc2ncccc2N1CCCN1CCC(n2c(=O)[nH]c3ccccc32)CC1
Ki [1]: 2200 nM | EC50 [2]: 12 nM | CLH [3]: 2.8 L/min

O=C1CCc2cccc(F)c2N1CCCN1CCC(n2c(=O)[nH]c3ccccc32)CC1
Ki [1]: 95 nM | EC50 [2]: 300 nM | CLH [3]: 5.5 L/min

O=C1CCc2cc(F)ccc2N1CCCN1CCC(n2c(=O)[nH]c3ccccc32)CC1
Ki [1]: 6.5 nM | CLH [3]: 6.2 L/min | Emax [8]: 24%

O=C1COc2ccccc2N1CCCN1CCC(n2c(=O)[nH]c3ccc(F)cc32)CC1
Ki [1]: 14 nM | EC50 [2]: 44 nM | CLH [3]: 8.7 L/min | IC50 [7]: 4400 nM

O=C1CCc2ccccc2N1OCCN1CCC(n2c(=O)[nH]c3ccccc32)CC1
Ki [1]: 55 nM | CLH [3]: 2.3 L/min | Emax [8]: 31%

O=C1CCc2ccncc2N1CCCN1CCC(n2c(=O)[nH]c3ccccc32)CC1
Activity [9]: 55% | CLH [3]: 3.6 L/min | Emax [8]: 7%

O=C1CCc2ccc(F)cc2N1CCCN1CCC(n2c(=O)[nH]c3ccccc32)CC1
Ki [1]: 90 nM | CLH [3]: 7.8 L/min | Emax [8]: 23%

O=C1COc2ccccc2N1CCCN1CCC(n2c(=O)[nH]c3ccccc32)CC1
Ki [1]: 16 nM | EC50 [2]: 73 nM | CLH [3]: 5.1 L/min

O=C1COc2ccccc2N1CCCN1CCC(n2c(=O)[nH]c3cnccc32)CC1
Ki [1]: 1350 nM | CLH [3]: 1.7 L/min | Emax [8]: 4% | IC50 [7]: 46000 nM

O=C1COc2ccccc2N1CCCN1CCC(n2c(=O)[nH]c3ccncc32)CC1
Ki [1]: > 9500 nM | EC50 [2]: 1200 nM | CLH [3]: 0.9 L/min | IC50 [7]: > 50000 nM

O=C1CCc2ccccc2N1CCCN1CCC(n2c(=O)[nH]c3ccccc32)CC1
CLH [10]: 130 mL/min | Emax [11]: 8% | Ki [1]: 9.5 nM | CL/F [12]: 50 mL/min/kg | EC50 [2]: 110 nM | CLH [3]: 3.9 L/min | Emax [13]: 0% | EC50 [14]: 6.3 nM | CLH [15]: 160 mL/min | Emax [6]: 0% | Emax [16]: 0% | logP [4]: 2.8 | pKa [5]: 7.6

O=C1COc2ccccc2N1CCCN1CCC(n2c(=O)[nH]c3ncccc32)CC1
Ki [1]: 650 nM | CLH [3]: 2.6 L/min | Emax [8]: 8%

O=C1COc2ccccc2N1CCCN1CCC(n2c(=O)[nH]c3cccc(F)c32)CC1
Ki [1]: 41 nM | CLH [3]: 12 L/min | Emax [8]: 22%

O=C1COc2ccccc2N1CCCN1CCC(n2c(=O)[nH]c3cc(F)ccc32)CC1
Ki [1]: 2.5 nM | EC50 [2]: 66 nM | CLH [3]: 8.8 L/min | IC50 [7]: 1900 nM

O=C1COc2ccccc2N1CCCN1CCC(n2c(=O)[nH]c3cccnc32)CC1
Ki [1]: 1250 nM | EC50 [2]: 1700 nM | CLH [3]: 3.5 L/min | IC50 [7]: 13000 nM
